Rows were chosen to be rich in hits. Some 0.99% of all compounds tested hit in one or more screens of this group.
LYPLA2 inh – LYPLA2 inhibitors, primary screen, counter-screen for PME1 inhibitor project, biochemical, fluorescence polarization, FP-Rh probe ABPP; Acyl-protein thioesterase 2 (Homo sapiens), O95372; recombinant LYPLA2; inhibition, % at 5.9 µM; actives 0.38% (n = 320,000); AID 2177, 2009;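 active means inhibition above the screen-wide mean plus 3 SD, limit set per campaign, cut at about 26% in these data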;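 further: 0% = LYPLA2 with DMSO and 100% = wells lacking LYPLA2 enzyme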
Target sequence (O95372 whole entry, looked up): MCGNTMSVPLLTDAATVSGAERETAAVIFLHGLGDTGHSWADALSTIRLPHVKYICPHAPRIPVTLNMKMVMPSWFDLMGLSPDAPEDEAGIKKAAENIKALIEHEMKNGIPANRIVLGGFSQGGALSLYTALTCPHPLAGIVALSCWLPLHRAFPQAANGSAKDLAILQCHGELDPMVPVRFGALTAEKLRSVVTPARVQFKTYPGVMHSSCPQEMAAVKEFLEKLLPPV
Fam108B counter – mouse Fam108B serine hydrolase inhibitors, primary screen, counter-screen for RBBP9 inhibitor project, biochemical, fluorescence polarization | recombinant Fam108B, FP-Rh probe fluorescence polarization | inhibition, % at 9.51 µM | actives 0.33% (n = 300,000) | AID 1947, 2009;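 active means inhibition above the screen mean inhibition plus 3 SD, computed separately per campaign, cut at about 18% in these data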;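 further: inhibitors lower polarization as less probe binds the enzyme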
PME-1 inh – PME-1 inhibitors via competitive probe labeling, primary screen, biochemical, fluorescence polarization, FP-Rh probe, HTS | recombinant PME-1 | inhibition, % at 5.9 µM | actives 0.53% (n = 320,000);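 active means inhibition above the campaign mean of all compounds plus 3 SD, cut at about 26% in these data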;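 further: competitive labeling of PME-1 active site by serine hydrolase directed probe; 0% = PME-1 with DMSO and 100% = wells lacking PME-1 enzyme; inhibitors block probe labeling so polarization falls and inhibition rises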
LYPLA1 counter – LYPLA1 inhibitors, primary screen, counter-screen for PME1 inhibitor project, biochemical, fluorescence polarization, FP-Rh probe ABPP. Acyl-protein thioesterase 1 (Homo sapiens), O75608. recombinant LYPLA1. inhibition, % at 5.9 µM. actives 0.16% (n = 320,000);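 active means inhibition above the mean of all tested compounds plus 3 SD, set per campaign, cut at about 14% in these data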;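 further: inhibitors block serine hydrolase probe labeling of LYPLA1 so polarization falls; 0% = enzyme with DMSO and 100% = wells lacking LYPLA1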
Target sequence (O75608 whole entry, looked up): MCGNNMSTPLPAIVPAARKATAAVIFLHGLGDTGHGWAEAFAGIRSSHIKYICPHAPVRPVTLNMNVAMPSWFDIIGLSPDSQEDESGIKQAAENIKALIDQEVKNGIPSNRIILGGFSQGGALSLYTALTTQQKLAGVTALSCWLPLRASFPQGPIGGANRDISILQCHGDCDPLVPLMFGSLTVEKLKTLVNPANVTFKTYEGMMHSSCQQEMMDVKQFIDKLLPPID
RBBP9 inhibitor – human RBBP9 inhibitors, primary screen, biochemical, fluorescence polarization, FP-Rh probe, HTS | Serine hydrolase RBBP9 (Homo sapiens), O75884 | recombinant RBBP9 | inhibition, % at 7.94 µM | actives 0.2% (n = 220,000);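 active means inhibition above the campaign mean of all tested compounds plus 3 SD, cut at about 14% in these data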;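 further: plate controls were DMSO wells with RBBP9 for no effect and wells lacking RBBP9 protein for full effect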
Target sequence (O75884 whole entry, looked up): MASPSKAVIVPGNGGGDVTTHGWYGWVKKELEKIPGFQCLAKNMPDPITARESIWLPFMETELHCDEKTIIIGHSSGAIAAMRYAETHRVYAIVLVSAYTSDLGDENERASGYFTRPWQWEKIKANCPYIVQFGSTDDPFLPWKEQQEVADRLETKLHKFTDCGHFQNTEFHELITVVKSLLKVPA
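Measured by: FP readout at 525/598 nm; material: recombinant human RBBP9; also added: Serine-hydrolase probe FP-Rh, 375 nM pre-mixing; medium: Tris buffer pH 8.0, NaCl, Pluronic; replication: one well per compound; doses: one concentration, 7.94 µM nominal, 0.794% DMSO; timing: preincubation 30 min plus labeling 45 min at 25 °C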
Fam108b confirm – mouse Fam108b serine hydrolase inhibitors, confirmation, counter-screen for RBBP9 inhibitor project, biochemical, fluorescence polarization, triplicate; AID 1978, 2009; recombinant Fam108b, FP-Rh probe fluorescence polarization; inhibition, % at 9.51 µM; actives 44% (n = 930); shares compounds with Fam108B counter;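 active means inhibition above a limit from the primary screen, the mean over all compounds plus 3 SD, cut at about 19% in these data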;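 further: 0% = median of active Fam108b wells and 100% = catalytically dead S170A mutant; inhibitors free the probe so polarization falls as inhibition rises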
Fam108b inh – inhibition of mouse Fam108b by HTS hits, late-stage follow-up, biochemical, gel-based ABPP, soluble recombinant form; shares compounds with Fam108B counter; fluorophosphonate probe; inhibition, % at 20 µM; actives 44% (n = 260); in the data active means inhibition above about 40%
Active calls of the source: *; . = no result shown.

SMILES	LYPLA2 inh	Fam108B counter	PME-1 inh	LYPLA1 counter	RBBP9 inhibitor	Fam108b confirm	others
O=C(CSc1nnc(NC2CCCCC2)s1)Nc1ccc2c(c1)C(=O)c1ccccc1C2=O	1	42*	9	-6	-2	3
Cc1cc([N+](=O)[O-])nn1CCCC(=O)Nc1cc(Oc2ccccc2)cc([N+](=O)[O-])c1	5	-2	5	1	-2	.
CCOc1cc(C2Nc3ccccc3C(=O)N2c2ccccc2)ccc1O (stereo not drawn)	-5	-2	-4	0	-12	.
COc1ccc(/C=N\NC(=O)c2cc(O)c(O)c(O)c2)cc1COc1ccc(C(=O)OCC(C)C)cc1	-18	28*	42*	-28	.	31*
N#CC1=C(N)SC(N)=C(C#N)C1c1ccoc1	-5	26*	-7	-6	6	-25
CCOCc1cnc(C)nc1NCC(=O)c1c(C)[nH]c2ccccc12	-2	57*	-2	3	-2	5
COc1ccc(N2CCN(S(=O)(=O)CC34CCC(CC3=O)C4(C)C)CC2)cc1 (stereo not drawn)	6	6	7	-2	.	.
NS(=O)(=O)c1ccc(NC2=CC(=O)C(=O)c3ccccc32)cc1	2	20*	9	2	.	32*	Fam108b inh=0
COc1cc2c(c(OC)c1OC)-c1ccc(N(C)CC(OC)OC)c(=O)cc1[C@@H](NC(C)=O)CC2	5	19*	5	-2	.	-7
CC1(c2nnc(-c3cccc(Cl)c3)o2)CC(c2ccc(Br)cc2)=NO1 (stereo not drawn)	-3	-1	-9	1	.	.
O=[N+]([O-])c1cc(Cl)cc(C=NNC(=S)Nc2cc(S(=O)(=O)N3CCOCC3)ccc2Cl)c1O	.	.	.	.	.	.	Fam108b inh=0
Cc1cccc(Nc2nc(-c3ccc(O)cc3O)cs2)n1	-1	21*	21	-7	.	11
NCCCNC(=O)c1ccc(/C=N/O)nc1	-2	3	0	0	2	.
CCc1ccc(S(=O)(=O)/N=C2\C=C(Nc3ccc(O)cc3)C(=O)c3ccccc32)cc1	4	20*	40*	-12	.	17
O=[N+]([O-])c1ccc(NN=Cc2cccc(O)c2O)cc1	.	.	.	.	.	.	Fam108b inh=40*
Cn1c(=O)oc2cc(S(=O)(=O)N3CCC(C(=O)N4CCN(c5ccccc5)CC4)CC3)ccc21	14	0	-2	4	7	.
COc1ccc(Nc2nc3ccccc3nc2NS(=O)(=O)c2cccs2)c(OC)c1	-9	23*	0	0	-3	13
O=c1c2c3c(sc2n(CCN2CCOCC2)c(=O)n1Cc1ccco1)CCCCC3	6	20*	-1	-5	-8	16
Cc1oc2c(c1C(=O)c1ccccc1)C(=O)C(=O)c1ccccc1-2	14	55*	29*	10	0	35*	Fam108b inh=25
Cc1cc(C(=O)COc2cccnc2[N+](=O)[O-])c(C)n1-c1ccccc1	11	-1	-1	0	2	.
O=C(CSc1cn[nH]n1)Nc1ccccc1F	-2	-4	4	1	.	.
COc1ccc2[nH]c3c(N4CCc5ccccc5C4)ncnc3c2c1	17	19*	30*	-2	-6	-5
CC1(C)OC(C)(C)/C(=C\c2ccc(OCC(N)=O)cc2)C1=O	2	.	-4	1	.	.
Cc1ccc(NS(=O)(=O)c2cc(C(=O)Nc3cccc([N+](=O)[O-])c3)ccc2C)cc1	-49	-17	-33	-29	-20	.
Cc1[nH]nc(Sc2ccccn2)c1[N+](=O)[O-]	-1	1	4	-2	-5	.
SMILES	LYPLA2 inh	Fam108B counter	PME-1 inh	LYPLA1 counter	RBBP9 inhibitor	Fam108b confirm	others
COc1ccc(/C=N/NC(=O)c2cccnc2)cc1CN1CCc2ccccc2C1	-18	-8	-7	-9	-11	.
Cc1ccc(NS(=O)(=O)c2ccc(N3CCN(c4ccc(O)cc4)CC3)c([N+](=O)[O-])c2)c(C)c1	12	21*	23	-5	-10	9
O=C(C[n+]1ccccc1)N/N=C/c1ccc(Cl)cc1	-1	.	-2	-2	.	.
COc1cc(/C=N/NC(=O)c2ccc(CN3C(=O)c4cccc5cccc3c45)cc2)cc(OC)c1O	-7	31*	17	-10	8	22*
O=[N+]([O-])c1ccc(C2=NN(CCO)C(=Nc3ccc(OC(F)(F)F)cc3)SC2)cc1	14	-1	8	2	-2	.
COc1ccc([C@H]2CC(=O)C=C(/C=C/Cc3ccccc3)C2)cc1	10	.	-7	-3	.	.
Cc1ccc(NC(=O)CC(=O)c2ccc([N+](=O)[O-])cc2)cc1S(=O)(=O)Nc1cccc(Cl)c1	-10	25*	9	-7	13	14
Cc1ccc(NC(=O)CN2C(=O)N/C(=C/c3cccn3-c3ccc(C(=O)O)cc3)C2=O)cc1	6	44*	-10	-5	-3	39*	Fam108b inh=0
CCCCCC(=O)Nc1nc(C)c(-c2csc(Nc3ccc(Cl)cc3)n2)s1	-5	20*	25	-19	-7	13
NS(=O)(=O)c1ccc(CCNCC(=O)NC2CC2)cc1	-1	-2	3	0	-2	.
COc1cccc(Nc2nc(-c3cccc(N4C(=O)c5ccccc5C4=O)c3)cs2)c1	-6	31*	12	-17	-5	16
Cc1noc(C)c1COc1ccc(C(=O)OCC(=O)Nc2cccc(S(=O)(=O)N3CCOCC3)c2)cc1	-10	-8	-1	-7	-11	.
Cn1c(N/N=C/c2c[nH]c3ccccc23)nc2ccccc21	-1	4	30*	-3	3	.
O=C(C1CCN(S(=O)(=O)Cc2ccccc2)CC1)N1CCN(c2ncccn2)CC1	6	1	-1	2	-4	.
Cc1cc(C)nc(NS(=O)(=O)c2ccc(N/C=C/C(=O)c3ccc(Cl)c(Cl)c3)cc2)n1	0	-3	0	-1	-4	.
CN(CC(=O)O/N=C(\N)c1cccc([N+](=O)[O-])c1)S(=O)(=O)c1ccccc1	-2	1	8	-5	0	.
Cc1cc(C(C#N)c2ccc(Cl)cc2)c(Cl)cc1NC(=O)c1cc(I)cc(I)c1O (stereo not drawn)	-1	25*	40*	-12	.	42*	Fam108b inh=45*
CC(Sc1ccccc1)C(=O)NN=C1CCCCCCC1 (stereo not drawn)	3	-3	-5	0	-6	.
Nc1cc(Cl)nc(N/N=C/c2c(O)ccc3ccccc23)n1	-3	28*	32*	3	4	2
COc1ccc(CC(=O)Oc2ccc(C(C)(C)C)cc2)cc1S(=O)(=O)N1CCOCC1	3	0	-1	-3	.	.
O=c1c2c3c(sc2n(CCN2CCCCC2)c(=O)n1Cc1ccco1)CCCCC3	4	21*	0	0	5	28*

Bioassay records: PubChem BioAssay, The Scripps Research Institute Molecular Screening Center
